Active and inactive are the calls of the source. No cut-off for these calls is given here.

The values that follow come from ChEMBL document CHEMBL4396973, “Design and development of a series of borocycles as selective, covalent kallikrein 5 inhibitors” (Bioorg Med Chem Lett, 2019).

Data set [1] can be described thus: Genotoxicity in Salmonella typhimurium TA100 in presence of rat S9 fraction by mini-Ames test. The data set is classed as toxicity, subcellular. The note with it: salmonella enterica subsp. enterica serovar typhimurium. (In general: In the Ames test, an excess of revertant colonies over the control signals mutagenicity.)
Data set [2] in a line: Genotoxicity in Salmonella typhimurium TA98 in absence of rat S9 fraction by mini-Ames test. The data set is classed as toxicity. The note with it: salmonella enterica subsp. enterica serovar typhimurium.
Data set [3] can be described thus: Solubility of the compound in Britton-Robinson buffer at pH 6 measured after 12 hrs. The data set is classed as physicochemical. The method, boiled down: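 Solubility was measured in Britton-Robinson buffers spanning pH 2 to pH 8. Readings were taken after 12 h and 24 h and reported in mg/mL.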
Data set [4] concerns the target Urokinase-type plasminogen activator (Homo sapiens, UniProt P00749). Briefly: Inhibition of recombinant human C-terminal 10-His-tagged urokinase (M1 to L431 residues) expressed in mouse NS0 cells using Z-GGR-AMC as substrate incubated for 40 mins by FLINT assay.
Data set [5] has as its target T1, Neutrophil elastase (Homo sapiens, UniProt P08246).
T1 sequence (P08246 whole entry): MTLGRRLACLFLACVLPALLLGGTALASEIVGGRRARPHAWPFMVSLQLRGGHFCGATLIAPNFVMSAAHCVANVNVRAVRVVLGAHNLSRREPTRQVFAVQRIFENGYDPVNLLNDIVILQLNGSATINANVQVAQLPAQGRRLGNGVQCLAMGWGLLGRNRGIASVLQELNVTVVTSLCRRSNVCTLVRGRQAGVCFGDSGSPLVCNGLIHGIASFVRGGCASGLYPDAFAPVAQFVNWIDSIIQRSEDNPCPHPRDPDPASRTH
Briefly: Inhibition of human neutrophil elastase using MeOSuc-AAPV-AMC as substrate incubated for 40 mins by FLINT assay.

The target in data set [6] is Plasma kallikrein (Homo sapiens, UniProt P03952). Briefly: Inhibition of human C-terminal 6-His-tagged KLKB1 (G20-A638 residues) expressed in mouse NS0 cells using PFR-AMC as substrate incubated for 40 mins by FLINT assay.
Sequence of Plasma kallikrein (P03952 20-390 limits assumed): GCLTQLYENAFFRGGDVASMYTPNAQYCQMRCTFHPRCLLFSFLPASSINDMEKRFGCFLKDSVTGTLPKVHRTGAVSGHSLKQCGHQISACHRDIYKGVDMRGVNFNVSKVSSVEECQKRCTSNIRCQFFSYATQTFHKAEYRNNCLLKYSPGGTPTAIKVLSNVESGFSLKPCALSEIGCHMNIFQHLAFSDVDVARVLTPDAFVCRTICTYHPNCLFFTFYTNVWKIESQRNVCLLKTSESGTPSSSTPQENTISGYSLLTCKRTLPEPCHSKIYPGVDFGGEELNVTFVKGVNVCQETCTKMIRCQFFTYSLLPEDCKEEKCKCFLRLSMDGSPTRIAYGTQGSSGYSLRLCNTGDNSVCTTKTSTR
Sequence of Plasma kallikrein (P03952 391-638 limits assumed): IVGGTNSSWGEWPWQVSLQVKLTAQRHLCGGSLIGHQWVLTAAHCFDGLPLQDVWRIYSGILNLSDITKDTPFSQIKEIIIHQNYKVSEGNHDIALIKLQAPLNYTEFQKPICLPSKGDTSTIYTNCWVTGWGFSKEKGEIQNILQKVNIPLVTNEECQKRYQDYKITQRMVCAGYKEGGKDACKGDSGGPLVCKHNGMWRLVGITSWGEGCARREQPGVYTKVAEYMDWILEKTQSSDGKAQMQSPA
Data set [7] can be described thus: Light absorbance of the compound in methanol under UV light irradiation at 290 nm. An outline of the steps: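 Compound dissolved in methanol. UV absorbance was examined across the range above 290 nm as a screen for light-mediated skin toxicity risk.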
The nature of data set [8]: Genotoxicity in Salmonella typhimurium TA98 in presence of rat S9 fraction by mini-Ames test. The class given is toxicity, subcellular. The conditions noted are these: salmonella enterica subsp. enterica serovar typhimurium.
Data set [9] deals with Kallikrein-5 (Homo sapiens) (UniProt Q9Y337). Description: Covalent reversible inhibition of human recombinant 6His-Q-FLAG-tagged KLK5 expressed in baculovirus infected Sf9 insect cells assessed as dissociation half life. The method, boiled down: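 Jump-dilution experiment used to follow dissociation from KLK5. The apparent off-rate constant (K-off, per min) and dissociation half-life (T1/2) were derived from it.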
Sequence of Kallikrein-5 (Homo sapiens) (Q9Y337 whole entry): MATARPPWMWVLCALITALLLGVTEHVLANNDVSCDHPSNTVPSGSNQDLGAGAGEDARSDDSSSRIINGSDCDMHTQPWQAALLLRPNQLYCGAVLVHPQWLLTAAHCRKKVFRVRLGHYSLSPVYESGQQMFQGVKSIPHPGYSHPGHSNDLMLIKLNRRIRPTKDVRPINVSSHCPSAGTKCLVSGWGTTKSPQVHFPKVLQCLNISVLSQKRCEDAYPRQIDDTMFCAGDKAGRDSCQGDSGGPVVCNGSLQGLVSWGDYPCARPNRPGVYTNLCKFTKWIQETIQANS

The target of data set [10] is Kallikrein-7 (Homo sapiens, UniProt P49862). Description: Inhibition of recombinant human C-terminal 10-His-tagged KLK7 (Glu23 to His252 residues) expressed in mouse NS0 cells using 5-FAM-E-A-L-Y-L-V-S-G-C(5-TAMRA) as substrate incubated for 40 mins by FLINT assay.
Sequence of Kallikrein-7 (P49862 whole entry): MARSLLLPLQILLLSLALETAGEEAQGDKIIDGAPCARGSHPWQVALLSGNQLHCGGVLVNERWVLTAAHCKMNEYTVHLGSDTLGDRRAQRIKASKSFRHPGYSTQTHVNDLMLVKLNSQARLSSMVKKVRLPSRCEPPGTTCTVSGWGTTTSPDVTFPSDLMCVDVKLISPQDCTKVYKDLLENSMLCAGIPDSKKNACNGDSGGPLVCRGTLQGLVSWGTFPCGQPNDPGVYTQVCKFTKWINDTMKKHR

In general, solubility refers to how much of the substance goes into solution per volume. Usually IC50 stands for the midpoint of a concentration-inhibition curve. `Cl.N=C(N)c1ccc([C@H]2Cc3ccc(C(F)(F)F)cc3B(O)O2)cc1OCc1cccnc1`: the Activity result in [1], in data set [2] and in [8] was “Non-Toxic” in each case. The molecule also displayed a solubility at 12 h in [3] of 3200 µg/mL. Besides, the IC50 in [4] is 7.94 µM; in data set [5], more than 100 µM; in [6], 0.02 µM; in data set [10] it was 79.4 µM. The outcome in [7] was inactive. Also, the T1/2 in data set [9] was 1.17 h.
